Published values of several laboratories.
Each line is one published result; the experiments were not run side by side.
Method: competition with immobilised ligand
RPS6KA2 C-terminal kinase domain: Ribosomal protein S6 kinase alpha-2, C-terminal kinase domain (RPS6KA2, Homo sapiens, UniProt Q15349)
RPS6KA2 N-terminal kinase domain: Ribosomal protein S6 kinase alpha-2, N-terminal kinase domain (RPS6KA2, Homo sapiens, UniProt Q15349)

C[C@@H](c1ccc(-n2cnc3c(N)ncnc32)cc1)N1CCc2nn(C)c(Cc3ccccc3)c2C1=O
remaining binding (RPS6KA2 C-terminal kinase domain; binding; 0.1 µM): 78%

C[C@@H]1CCN(c2nccc(-c3cnn4ncccc34)n2)C1
remaining binding (RPS6KA2 N-terminal kinase domain; binding; 1 µM): 79%

COc1ccc2cc(OCC3(C(=O)O)CN(C(=O)c4ccc(F)cc4)C3)ccc2c1
remaining binding (RPS6KA2 C-terminal kinase domain; cell-free assay; 1 µM): 100%

COc1cc(C(=O)N2CCC(N3CCN(C)CC3)CC2)ccc1Nc1ncc2c(n1)N(C)c1ccccc1C(=O)N2C
remaining binding (RPS6KA2 C-terminal kinase domain; binding; 10 µM): 7.5%

CCOCCn1cc(C(=O)Nc2ccc(-n3nc(-c4cccnc4)cc3C(F)(F)F)cn2)ccc1=O
remaining binding (RPS6KA2 N-terminal kinase domain; cell-free assay; 1 µM): 84%

CCN1CCN(Cc2ccc(C(=O)Nc3ccc(C)c(Oc4ccc5c(c4)CC(=O)N5)c3)cc2C(F)(F)F)CC1
remaining binding (RPS6KA2 N-terminal kinase domain; binding; 1 µM): 100%

FC(F)(F)Oc1cccc(-c2cnc3ccc(-c4ccncc4)nn23)c1
remaining binding (RPS6KA2 N-terminal kinase domain; binding; 5 µM): 79%

COc1cnc(Nc2cccc(S(N)(=O)=O)c2)nc1N1CCN(c2ccccc2)CC1
remaining binding (RPS6KA2 C-terminal kinase domain; binding; 1 µM): 84%

O=C(c1ccc(Nc2ncc(Cl)c(-c3cc4ccccc4s3)n2)cc1)N1CCC(N2CCCC2)CC1
remaining binding (RPS6KA2 C-terminal kinase domain; binding; 1 µM): 100%

c1cnn2ncc(-c3ccnc(N4CCC45COC5)n3)c2c1
remaining binding (RPS6KA2 C-terminal kinase domain; binding; 1 µM): 85%

O=C(c1ccc(Nc2ncc(Cl)c(-c3ccc(Cl)s3)n2)cc1)N1CCC(N2CCCC2)CC1
remaining binding (RPS6KA2 N-terminal kinase domain; binding; 1 µM): 100%

Nc1ncc2c(n1)-c1c([nH]c3ccc(C#CC4CC4)cc13)CCCC2
remaining binding (RPS6KA2 N-terminal kinase domain; binding; 1 µM): 91%

O=C(Nc1c[nH]nc1C(=O)NC1CCNCC1)c1cc(F)cc(F)c1
remaining binding (RPS6KA2 C-terminal kinase domain; binding; 1 µM): 100%

CS(=O)(=O)c1cc(C2(NC(=O)c3cncc4c3cnn4-c3ccc(F)cc3)CC2)ccn1
remaining binding (RPS6KA2 C-terminal kinase domain; cell-free assay; 1 µM): 88%

F[C@@H]1CCN(c2nccc(-c3cnn4ncccc34)n2)C1
remaining binding (RPS6KA2 C-terminal kinase domain; binding; 1 µM): 91%

CNC(=O)[C@@H]1CC[C@@H](n2c(-c3ccc4cnccc4c3)nc3ccc(C(=O)NCc4cccc(C(N)=O)c4)cc32)C1
remaining binding (RPS6KA2 N-terminal kinase domain; binding; 1 µM): 100%

c1cncc(-c2cccc(Nc3nccc(NC4CCCCC4)n3)c2)c1
remaining binding (RPS6KA2 C-terminal kinase domain; binding; 10 µM): 100%

C=CC(=O)N1CCC(C(=O)NCC(=O)N2CCN(c3nc(-c4cnc(N)nc4C(F)F)nc(N4CCOCC4)n3)CC2)CC1
remaining binding (RPS6KA2 C-terminal kinase domain; binding; 1 µM): 93%

CN1CCN(c2cnc3c(C4CCN(C(=O)c5ccc(OC(F)(F)F)cc5N)CC4)ncnc3c2)CC1
remaining binding (RPS6KA2 C-terminal kinase domain; cell-free assay; 1 µM): 100%

O=C(NCCCN1CCOCC1)c1ccc(Nc2nccc(-c3cc4ccccc4s3)n2)cc1
remaining binding (RPS6KA2 N-terminal kinase domain; binding; 1 µM): 100%

N[C@@H]1CCN(c2nccc(-c3cnn4ncccc34)n2)C1
remaining binding (RPS6KA2 C-terminal kinase domain; binding; 1 µM): 100%

CC(C)CC(=O)N1CCc2nc(-c3ccc(Br)cc3)nc(N(C)Cc3ccccc3)c2C1
remaining binding (RPS6KA2 C-terminal kinase domain; cell-free assay; 0.1 µM): 100%

O=C(c1ccc(Nc2nccc(-c3cc4ccccc4s3)n2)cc1)N1CCC(N2CCCC2)CC1
remaining binding (RPS6KA2 C-terminal kinase domain; binding; 1 µM): 74%

Nc1cnc(N2CCc3cc(S(=O)(=O)Nc4c(F)cc(Cl)cc4F)cc(N4CCCC4=O)c32)nc1
remaining binding (RPS6KA2 N-terminal kinase domain; cell-free assay; 1 µM): 88%

COc1cnc(Nc2cccc(S(N)(=O)=O)c2)nc1N1CCN(c2ccccc2)C(=O)C1
remaining binding (RPS6KA2 N-terminal kinase domain; binding; 1 µM): 96%

O=C(NCCCN1CCOCC1)c1ccc(Nc2ncc(Cl)c(-c3ccc(Cl)s3)n2)cc1
remaining binding (RPS6KA2 N-terminal kinase domain; binding; 1 µM): 100%

CN(c1nccc(-c2cnn3ncccc23)n1)C1CC1
remaining binding (RPS6KA2 C-terminal kinase domain; binding; 1 µM): 100%

Cc1cnc(Nc2ccc(C(=O)N3CCC(N4CCCC4)CC3)cc2)nc1-c1cc2ccccc2s1
remaining binding (RPS6KA2 C-terminal kinase domain; binding; 1 µM): 95%

O=C(NCC1CCOCC1)c1n[nH]cc1NC(=O)c1c(F)cccc1F
remaining binding (RPS6KA2 N-terminal kinase domain; binding; 1 µM): 100%

Cc1c(NC(=O)c2cc(C(N)=O)nc3cc(F)ccc23)c(C(F)(F)F)nn1Cc1ccc(C#N)cc1
remaining binding (RPS6KA2 C-terminal kinase domain; cell-free assay; 1 µM): 86%

CN(CCCC(F)(F)F)c1nccc(-c2cnn3ncccc23)n1
remaining binding (RPS6KA2 N-terminal kinase domain; binding; 1 µM): 86%

COc1ncc2cc3ccccc3nc2c1C#N
remaining binding (RPS6KA2 N-terminal kinase domain; cell-free assay; 5 µM): 91%

CN(C)c1nccc(-c2cnc3ncccn23)n1
remaining binding (RPS6KA2 N-terminal kinase domain; binding; 1 µM): 83%

COCCOc1nc(-c2ccc(Cl)nc2)nc2c1CN(C(=O)c1ncn3ccccc13)CC2
remaining binding (RPS6KA2 C-terminal kinase domain; cell-free assay; 0.1 µM): 100%
